According to ChEMBL document CHEMBL1165965, “Synthesis and structure-activity relationships of 1,2,3,4-tetrahydropyrido[2,3-b]pyrazines as potent and selective inhibitors of the anaplastic lymphoma kinase” (Bioorg Med Chem, 2010):

Tests used:
[1] = target: TRAF2 and NCK-interacting protein kinase (Homo sapiens) (UniProt Q9UKE5); assay: Inhibition of TNIK at 1 uM
Outline: (§1)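 Single-concentration screen on the Ambit KINOMEscan platform, run against a panel of 250–400 kinases. Per-kinase inhibition was also summarized as S(90), the fraction of kinases inhibited by more than 90%.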

[2] = target: ALK tyrosine kinase receptor (Homo sapiens, UniProt Q9UM73); assay: Inhibition of ALK at 1 uM
[3] = system: Phosphatidylinositol 4,5-bisphosphate 3-kinase catalytic subunit alpha isoform (Homo sapiens), P42336 [H1047L]; assay: Inhibition of PIK3CA H1047L mutant at 1 uM
[4] = target: Ephrin type-A receptor 5 (Homo sapiens) (UniProt P54756); assay: Inhibition of EPHA5 at 1 uM
Ephrin type-A receptor 5 (Homo sapiens), sequence (P54756 whole entry): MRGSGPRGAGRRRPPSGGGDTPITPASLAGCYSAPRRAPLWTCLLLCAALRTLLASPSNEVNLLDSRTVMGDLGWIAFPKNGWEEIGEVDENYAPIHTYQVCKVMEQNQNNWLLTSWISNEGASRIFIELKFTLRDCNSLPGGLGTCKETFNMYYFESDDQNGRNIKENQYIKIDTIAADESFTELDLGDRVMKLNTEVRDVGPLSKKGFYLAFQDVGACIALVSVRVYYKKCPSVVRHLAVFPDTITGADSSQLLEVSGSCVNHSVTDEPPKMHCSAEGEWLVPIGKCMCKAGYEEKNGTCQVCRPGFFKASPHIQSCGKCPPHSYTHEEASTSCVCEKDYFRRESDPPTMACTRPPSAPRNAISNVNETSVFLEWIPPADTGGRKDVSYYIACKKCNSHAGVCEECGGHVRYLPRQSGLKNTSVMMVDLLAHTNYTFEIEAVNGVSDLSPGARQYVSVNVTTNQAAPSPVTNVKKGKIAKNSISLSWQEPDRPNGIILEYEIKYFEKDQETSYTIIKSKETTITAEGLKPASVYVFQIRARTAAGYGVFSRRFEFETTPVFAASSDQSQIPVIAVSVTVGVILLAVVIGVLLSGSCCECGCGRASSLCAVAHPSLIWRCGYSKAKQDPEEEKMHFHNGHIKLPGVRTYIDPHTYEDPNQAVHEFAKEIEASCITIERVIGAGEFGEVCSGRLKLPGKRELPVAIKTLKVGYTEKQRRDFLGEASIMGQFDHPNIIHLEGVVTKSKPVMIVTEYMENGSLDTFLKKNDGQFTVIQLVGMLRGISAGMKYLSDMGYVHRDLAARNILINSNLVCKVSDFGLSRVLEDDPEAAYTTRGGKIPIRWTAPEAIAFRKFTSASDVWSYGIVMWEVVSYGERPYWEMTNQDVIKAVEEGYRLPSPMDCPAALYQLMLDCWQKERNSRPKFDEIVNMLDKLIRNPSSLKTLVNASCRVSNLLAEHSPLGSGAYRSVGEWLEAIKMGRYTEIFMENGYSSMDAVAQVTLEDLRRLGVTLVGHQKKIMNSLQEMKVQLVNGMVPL
Outline: (§2)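 Single-concentration screen using Ambit Bioscience KINOMEscan technology across a panel of 250–400 kinases. Per-kinase inhibition from this screen was summarized as S(90), the fraction of kinases inhibited by more than 90%.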

[5] = target: Interleukin-1 receptor-associated kinase 1 (Homo sapiens) (UniProt P51617); assay: Inhibition of IRAK1 at 1 uM
[6] = target: Mitogen-activated protein kinase 3 (Homo sapiens) (UniProt P27361); assay: Inhibition of ERK1 at 1 uM; outline: as §2
[7] = target: Serine/threonine-protein kinase Nek6 (Homo sapiens) (UniProt Q9HC98); assay: Inhibition of NEK6 at 1 uM
[8] = target: Activated CDC42 kinase 1 (Homo sapiens) (UniProt Q07912); assay: Inhibition of TNK2 at 1 uM; outline: as §1
Activated CDC42 kinase 1 (Homo sapiens), sequence (Q07912 whole entry, looked up): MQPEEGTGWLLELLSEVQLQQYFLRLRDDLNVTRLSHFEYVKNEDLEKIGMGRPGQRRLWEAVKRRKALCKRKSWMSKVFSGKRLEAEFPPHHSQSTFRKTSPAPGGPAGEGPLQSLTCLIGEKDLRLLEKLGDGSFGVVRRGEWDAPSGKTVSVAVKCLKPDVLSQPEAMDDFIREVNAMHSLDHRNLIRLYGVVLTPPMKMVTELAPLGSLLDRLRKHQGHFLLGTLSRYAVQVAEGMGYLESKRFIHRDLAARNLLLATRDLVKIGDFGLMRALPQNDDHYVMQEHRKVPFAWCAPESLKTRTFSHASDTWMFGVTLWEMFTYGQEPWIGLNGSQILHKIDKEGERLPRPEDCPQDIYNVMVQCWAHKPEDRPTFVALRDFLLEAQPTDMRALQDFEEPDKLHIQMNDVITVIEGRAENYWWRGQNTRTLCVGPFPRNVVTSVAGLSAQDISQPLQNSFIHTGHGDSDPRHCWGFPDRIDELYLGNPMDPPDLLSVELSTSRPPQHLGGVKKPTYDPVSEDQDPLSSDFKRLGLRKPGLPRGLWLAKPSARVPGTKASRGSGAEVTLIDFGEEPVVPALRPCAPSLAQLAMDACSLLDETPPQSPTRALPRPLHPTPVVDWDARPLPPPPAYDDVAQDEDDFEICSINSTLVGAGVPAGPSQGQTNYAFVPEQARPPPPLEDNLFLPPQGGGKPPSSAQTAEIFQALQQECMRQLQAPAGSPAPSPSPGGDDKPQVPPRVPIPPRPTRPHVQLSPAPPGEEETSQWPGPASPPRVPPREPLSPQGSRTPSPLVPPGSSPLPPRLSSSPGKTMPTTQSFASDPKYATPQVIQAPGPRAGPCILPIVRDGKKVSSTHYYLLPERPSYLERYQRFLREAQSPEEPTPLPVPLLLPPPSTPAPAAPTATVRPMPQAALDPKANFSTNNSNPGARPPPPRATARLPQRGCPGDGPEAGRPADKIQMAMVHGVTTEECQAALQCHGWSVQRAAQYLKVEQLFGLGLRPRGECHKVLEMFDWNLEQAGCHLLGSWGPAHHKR

[9] = system: Mast/stem cell growth factor receptor Kit (Homo sapiens), P10721 [D816V]; assay: Inhibition of KIT D816V mutant at 1 uM; outline: as §1
Mast/stem cell growth factor receptor Kit (Homo sapiens), P10721 [D816V], sequence (P10721 whole entry D816V): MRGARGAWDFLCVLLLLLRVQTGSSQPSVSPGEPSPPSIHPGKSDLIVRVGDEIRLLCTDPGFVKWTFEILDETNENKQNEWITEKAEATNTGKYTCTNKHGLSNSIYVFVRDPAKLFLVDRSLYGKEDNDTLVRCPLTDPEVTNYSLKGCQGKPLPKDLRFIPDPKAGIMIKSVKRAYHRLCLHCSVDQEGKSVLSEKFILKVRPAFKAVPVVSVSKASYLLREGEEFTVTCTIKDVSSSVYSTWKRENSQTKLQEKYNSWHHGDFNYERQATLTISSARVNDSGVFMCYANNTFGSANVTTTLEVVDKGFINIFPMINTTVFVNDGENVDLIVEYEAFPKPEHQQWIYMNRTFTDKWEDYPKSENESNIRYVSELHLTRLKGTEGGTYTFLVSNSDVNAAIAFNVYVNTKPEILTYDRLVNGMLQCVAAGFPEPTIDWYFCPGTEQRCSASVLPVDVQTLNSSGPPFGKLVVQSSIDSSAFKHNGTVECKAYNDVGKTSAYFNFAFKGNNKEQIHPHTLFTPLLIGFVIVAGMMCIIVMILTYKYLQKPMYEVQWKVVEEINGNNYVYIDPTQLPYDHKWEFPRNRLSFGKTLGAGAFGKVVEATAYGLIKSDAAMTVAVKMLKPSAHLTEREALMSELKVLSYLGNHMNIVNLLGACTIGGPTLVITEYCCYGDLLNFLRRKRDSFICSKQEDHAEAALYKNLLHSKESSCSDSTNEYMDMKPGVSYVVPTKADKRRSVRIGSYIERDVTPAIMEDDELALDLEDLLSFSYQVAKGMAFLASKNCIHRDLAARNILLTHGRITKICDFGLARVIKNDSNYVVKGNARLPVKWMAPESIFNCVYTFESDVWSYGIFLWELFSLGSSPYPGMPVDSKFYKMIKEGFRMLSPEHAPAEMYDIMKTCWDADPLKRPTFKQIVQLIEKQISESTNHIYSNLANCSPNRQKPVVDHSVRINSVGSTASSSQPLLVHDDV

[10] = target: T1, Serine/threonine-protein kinase ICK (Homo sapiens) (UniProt Q9UPZ9); assay: Inhibition of ICK at 1 uM
T1 sequence (whole entry): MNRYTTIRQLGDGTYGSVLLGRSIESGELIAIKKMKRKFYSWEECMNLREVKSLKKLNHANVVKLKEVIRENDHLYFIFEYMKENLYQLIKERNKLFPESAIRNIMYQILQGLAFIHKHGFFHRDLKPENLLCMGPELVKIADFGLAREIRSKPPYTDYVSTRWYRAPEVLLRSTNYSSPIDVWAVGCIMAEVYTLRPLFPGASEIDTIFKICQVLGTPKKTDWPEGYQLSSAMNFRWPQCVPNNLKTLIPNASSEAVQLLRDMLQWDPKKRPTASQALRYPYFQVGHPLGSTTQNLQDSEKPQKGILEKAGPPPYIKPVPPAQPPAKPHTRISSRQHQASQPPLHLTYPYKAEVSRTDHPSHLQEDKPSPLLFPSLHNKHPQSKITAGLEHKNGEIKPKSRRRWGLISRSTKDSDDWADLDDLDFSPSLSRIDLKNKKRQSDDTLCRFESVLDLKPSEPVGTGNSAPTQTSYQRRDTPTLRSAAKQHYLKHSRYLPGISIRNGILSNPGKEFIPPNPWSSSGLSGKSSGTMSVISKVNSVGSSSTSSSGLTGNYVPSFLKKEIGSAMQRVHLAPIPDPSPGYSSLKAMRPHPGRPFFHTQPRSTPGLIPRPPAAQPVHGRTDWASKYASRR

[11] = system: Mast/stem cell growth factor receptor Kit (Homo sapiens), P10721 [V559D,T670I]; assay: Inhibition of KIT V559D,T670I mutant at 1 uM; outline: as §1
Mast/stem cell growth factor receptor Kit (Homo sapiens), P10721 [V559D,T670I], sequence (P10721 whole entry V559D/T670I): as the sequence (P10721 whole entry D816V) above, with V559D, T670I, V816D counted along it

[12] = target: T2, Tyrosine-protein kinase Mer (Homo sapiens) (UniProt Q12866); assay: Inhibition of MERTK at 1 uM
T2 sequence (whole entry): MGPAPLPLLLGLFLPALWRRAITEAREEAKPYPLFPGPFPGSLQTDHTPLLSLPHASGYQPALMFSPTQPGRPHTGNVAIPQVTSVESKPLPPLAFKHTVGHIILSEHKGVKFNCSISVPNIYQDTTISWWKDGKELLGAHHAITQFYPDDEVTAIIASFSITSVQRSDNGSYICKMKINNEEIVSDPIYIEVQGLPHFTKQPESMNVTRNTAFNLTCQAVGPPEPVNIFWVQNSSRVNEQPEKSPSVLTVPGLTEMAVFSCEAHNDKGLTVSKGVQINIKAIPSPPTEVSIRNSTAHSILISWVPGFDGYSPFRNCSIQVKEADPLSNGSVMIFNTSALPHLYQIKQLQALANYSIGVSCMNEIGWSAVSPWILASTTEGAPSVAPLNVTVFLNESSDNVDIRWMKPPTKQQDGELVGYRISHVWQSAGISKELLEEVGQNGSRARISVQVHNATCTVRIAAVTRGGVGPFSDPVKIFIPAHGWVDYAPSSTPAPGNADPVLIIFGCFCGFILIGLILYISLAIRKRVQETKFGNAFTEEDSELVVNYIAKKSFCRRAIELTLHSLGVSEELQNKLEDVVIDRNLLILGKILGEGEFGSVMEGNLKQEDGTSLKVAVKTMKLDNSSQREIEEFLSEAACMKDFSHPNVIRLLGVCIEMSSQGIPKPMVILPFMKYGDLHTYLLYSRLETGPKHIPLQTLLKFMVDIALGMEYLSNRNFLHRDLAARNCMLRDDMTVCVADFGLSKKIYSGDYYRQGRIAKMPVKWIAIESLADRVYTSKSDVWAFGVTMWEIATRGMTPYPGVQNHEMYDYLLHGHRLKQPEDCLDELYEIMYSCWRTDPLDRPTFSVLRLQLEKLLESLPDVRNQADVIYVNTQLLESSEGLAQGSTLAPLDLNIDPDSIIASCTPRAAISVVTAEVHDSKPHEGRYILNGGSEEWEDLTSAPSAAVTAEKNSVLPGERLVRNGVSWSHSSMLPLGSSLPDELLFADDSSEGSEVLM
Outline: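 Kinase-panel screen using KINOMEscan technology, with 250–400 kinases per panel. Each compound was tested at a single concentration, and inhibition of each kinase was recorded. Selectivity was summarised as S(90), the fraction of kinases inhibited by more than 90%.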

[13] = target: Myosin light chain kinase, smooth muscle (Homo sapiens) (UniProt Q15746); assay: Inhibition of MYLK at 1 uM
Myosin light chain kinase, smooth muscle (Homo sapiens), sequence (Q15746 whole entry): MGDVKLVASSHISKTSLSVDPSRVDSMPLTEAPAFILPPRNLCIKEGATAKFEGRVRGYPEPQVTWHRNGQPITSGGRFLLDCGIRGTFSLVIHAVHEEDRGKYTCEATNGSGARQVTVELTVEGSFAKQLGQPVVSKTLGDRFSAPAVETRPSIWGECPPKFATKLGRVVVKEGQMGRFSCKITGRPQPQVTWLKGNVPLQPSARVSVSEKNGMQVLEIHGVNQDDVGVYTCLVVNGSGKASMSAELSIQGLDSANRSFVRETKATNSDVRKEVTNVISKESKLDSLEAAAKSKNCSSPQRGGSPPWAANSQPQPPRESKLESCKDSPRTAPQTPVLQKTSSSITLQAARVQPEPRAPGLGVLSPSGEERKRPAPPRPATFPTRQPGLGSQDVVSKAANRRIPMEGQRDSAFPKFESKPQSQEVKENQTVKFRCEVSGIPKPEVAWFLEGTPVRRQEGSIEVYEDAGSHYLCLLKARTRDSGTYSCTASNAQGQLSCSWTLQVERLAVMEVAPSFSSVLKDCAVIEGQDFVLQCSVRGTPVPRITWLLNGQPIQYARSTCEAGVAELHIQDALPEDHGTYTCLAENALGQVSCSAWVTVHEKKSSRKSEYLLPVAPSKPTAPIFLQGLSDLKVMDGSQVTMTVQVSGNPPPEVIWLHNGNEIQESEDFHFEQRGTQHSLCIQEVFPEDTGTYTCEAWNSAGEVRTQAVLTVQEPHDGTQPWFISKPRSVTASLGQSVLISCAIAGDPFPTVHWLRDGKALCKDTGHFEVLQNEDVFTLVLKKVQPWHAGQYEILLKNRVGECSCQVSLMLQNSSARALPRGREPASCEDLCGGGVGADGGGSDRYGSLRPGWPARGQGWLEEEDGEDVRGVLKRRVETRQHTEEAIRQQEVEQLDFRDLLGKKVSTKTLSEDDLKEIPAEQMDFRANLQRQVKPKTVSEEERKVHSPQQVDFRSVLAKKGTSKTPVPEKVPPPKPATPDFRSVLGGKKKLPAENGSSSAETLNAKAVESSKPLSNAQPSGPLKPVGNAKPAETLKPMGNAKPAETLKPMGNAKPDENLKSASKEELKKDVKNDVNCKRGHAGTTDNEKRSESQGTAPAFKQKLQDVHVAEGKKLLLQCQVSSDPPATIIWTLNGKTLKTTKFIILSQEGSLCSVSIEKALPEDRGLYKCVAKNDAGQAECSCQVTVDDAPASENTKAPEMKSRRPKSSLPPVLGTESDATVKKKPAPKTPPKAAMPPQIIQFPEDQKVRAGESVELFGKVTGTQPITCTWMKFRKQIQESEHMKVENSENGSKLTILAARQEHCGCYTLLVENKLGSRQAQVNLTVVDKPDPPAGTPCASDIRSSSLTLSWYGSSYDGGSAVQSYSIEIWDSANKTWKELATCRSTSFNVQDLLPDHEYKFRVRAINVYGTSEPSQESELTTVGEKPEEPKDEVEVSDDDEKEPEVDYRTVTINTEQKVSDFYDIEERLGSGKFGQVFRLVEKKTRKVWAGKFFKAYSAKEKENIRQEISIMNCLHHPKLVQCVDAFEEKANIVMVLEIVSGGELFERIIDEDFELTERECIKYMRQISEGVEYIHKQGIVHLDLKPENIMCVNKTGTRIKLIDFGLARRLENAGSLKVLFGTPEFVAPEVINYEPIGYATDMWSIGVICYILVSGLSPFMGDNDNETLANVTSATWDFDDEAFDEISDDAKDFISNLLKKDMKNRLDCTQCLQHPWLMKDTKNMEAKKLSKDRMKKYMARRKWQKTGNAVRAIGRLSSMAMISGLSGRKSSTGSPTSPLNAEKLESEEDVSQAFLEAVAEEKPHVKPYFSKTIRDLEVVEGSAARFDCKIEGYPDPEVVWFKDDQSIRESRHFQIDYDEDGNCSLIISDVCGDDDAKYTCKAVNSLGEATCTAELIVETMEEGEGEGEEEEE

[14] = target: Dual specificity protein kinase CLK4 (Homo sapiens) (UniProt Q9HAZ1); assay: Inhibition of CLK4 at 1 uM; outline: as §2
[15] = target: T3, Mitogen-activated protein kinase 13 (Homo sapiens) (UniProt O15264); assay: Inhibition of p38-delta at 1 uM
T3 sequence (whole entry): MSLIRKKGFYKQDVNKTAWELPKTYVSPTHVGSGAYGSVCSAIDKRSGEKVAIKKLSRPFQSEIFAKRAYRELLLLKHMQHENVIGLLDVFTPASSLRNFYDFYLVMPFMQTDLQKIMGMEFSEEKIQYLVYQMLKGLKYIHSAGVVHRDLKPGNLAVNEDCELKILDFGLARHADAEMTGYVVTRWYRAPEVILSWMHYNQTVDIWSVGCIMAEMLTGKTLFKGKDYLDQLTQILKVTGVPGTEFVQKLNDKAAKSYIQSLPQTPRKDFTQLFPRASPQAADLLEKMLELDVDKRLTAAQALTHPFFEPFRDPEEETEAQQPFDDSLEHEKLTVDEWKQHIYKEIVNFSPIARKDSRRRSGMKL

inhibition [1] [%] | inhibition [2] [%] | inhibition [3] [%] | inhibition [4] [%] | inhibition [5] [%] | inhibition [6] [%] | inhibition [7] [%] | inhibition [8] [%] | inhibition [9] [%] | inhibition [10] [%] | inhibition [11] [%] | inhibition [12] [%] | inhibition [13] [%] | inhibition [14] [%] | inhibition [15] [%] | SMILES
< 50 | 98 | < 50 | < 50 | < 50 | < 50 | < 50 | 99 | < 50 | < 50 | < 50 | < 50 | < 50 | < 50 | < 50 | CC(=O)N1CCN(c2cc(-c3cnc4c(c3)N(Cc3cc(Cl)ccc3C(F)(F)F)CCN4)ccn2)CC1
< 50 | < 50 | – | < 50 | – | < 50 | < 50 | 93.2 | < 50 | – | < 50 | < 50 | – | < 50 | – | O=C(c1ccc(-c2cnc3c(c2)N(Cc2cc(Cl)ccc2C(F)(F)F)CCN3)cc1)N1CCCCC1
< 50 | 98 | < 50 | < 50 | < 50 | < 50 | < 50 | 88 | < 50 | < 50 | < 50 | < 50 | < 50 | < 50 | < 50 | CN1CCN(c2ccc(-c3cnc4c(c3)N(Cc3cc(Cl)ccc3Cl)CCN4)cn2)CC1
< 50 | 83.4 | – | < 50 | – | < 50 | < 50 | 99.8 | < 50 | – | < 50 | < 50 | – | < 50 | – | O=C(c1ccc(-c2cnc3c(c2)N(Cc2cc(Cl)ccc2C(F)(F)F)CCN3)cc1)N1CCC(N2CCCC2)CC1

More lines, now with the values behind:

SMILES | inhibition [1] [%] | inhibition [2] [%] | inhibition [3] [%] | inhibition [4] [%] | inhibition [5] [%] | inhibition [6] [%] | inhibition [7] [%] | inhibition [8] [%] | inhibition [9] [%] | inhibition [10] [%] | inhibition [11] [%] | inhibition [12] [%] | inhibition [13] [%] | inhibition [14] [%] | inhibition [15] [%]
O=C(O)c1ccc(-c2cnc3c(c2)N(Cc2cc(Cl)ccc2C(F)(F)F)CCN3)cc1 | < 50 | < 50 | – | < 50 | – | < 50 | < 50 | 97.4 | < 50 | – | < 50 | < 50 | – | < 50 | –
CN1CCN(c2ccc(-c3cnc4c(c3)N(Cc3cc(Cl)ccc3C(F)(F)F)CCN4)cn2)CC1 | < 50 | 98 | < 50 | < 50 | < 50 | < 50 | < 50 | 98 | < 50 | < 50 | < 50 | < 50 | < 50 | < 50 | < 50
CN1CCN(c2ccc(-c3cnc4c(c3)N(Cc3cc(F)ccc3F)CCN4)cn2)CC1 | < 50 | 96.7 | < 50 | < 50 | < 50 | < 50 | < 50 | 79 | < 50 | < 50 | < 50 | < 50 | < 50 | < 50 | < 50
COC1CCN(C(=O)c2ccc(-c3cnc4c(c3)N(Cc3cc(Cl)ccc3C(F)(F)F)CCN4)cc2)CC1 | < 50 | 85.6 | – | < 50 | – | < 50 | < 50 | 97.2 | < 50 | – | < 50 | < 50 | – | < 50 | –
CN1CCN(c2ccc(-c3cnc4c(c3)N(Cc3c(F)ccc(F)c3Cl)CCN4)cn2)CC1 | 82 | 97 | < 50 | < 50 | < 50 | < 50 | < 50 | 85 | < 50 | < 50 | < 50 | < 50 | < 50 | < 50 | < 50
FC(F)(F)c1ccc(Cl)cc1CN1CCNc2ncc(-c3ccnc(N4CCNCC4)c3)cc21 | < 50 | 99 | < 50 | < 50 | < 50 | < 50 | < 50 | 99 | 76 | < 50 | 84 | < 50 | < 50 | < 50 | < 50
